Assay results published in ChEMBL document CHEMBL1135622, “Use of the Kohonen neural network for rapid screening of ex vivo anti-HIV activity of styrylquinolines” (J Med Chem, 2002).
pIC50: −log10 of the molar value.

Assays:
[1] = system: Human immunodeficiency virus 1; test: Cytotoxicity (C) and percentage of dead cells at 100 uM concentration.; format: functional
Summary of the method: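 CEM lymphocytes (RPMI-1640, 10% FCS) plated in triplicate and infected with cell-free HIV-1 NL4-3; virus removed after 2 h, drug at 100 µM added in DMSO in fresh medium for 72 h. Viability by MTT (7.5 mg/mL stock), 4 h at […], formazan dissolved in SDS/HCl, absorbance at 570 nm; value given as percentage of dead cells.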

[2] = system: Human immunodeficiency virus 1; test: Reduction of viral load in the cell supernatant.; format: functional, organism-based
[3] = system: Human immunodeficiency virus 1; test: Ex vivo activity against residual viruses (% of nontreated infected cells) in cell supernatant at 100 uM concentration.; format: functional
[4] = system: Human immunodeficiency virus 1; test: Inhibitory concentration against HIV-1 required for 50% reduction of viral load in the cell supernatant; Not reached.; format: functional, organism-based

## COc1cc(/C=C/c2ccc3ccc(C(=O)O)c(O)c3n2)ccc1O
[1]
  Cytotoxicity: 48%
[2]
  pIC50: 5.52
[3]
  RV: 12%

## COc1ccc(/C=C/c2ccc3ccc(C(=O)O)c(O)c3n2)cc1O
[1]
  Cytotoxicity: 57%
[2]
  pIC50: 4.27
[3]
  RV: 0%

## O=C(O)c1ccc2ccc(/C=C/c3ccc(F)c(F)c3)nc2c1O
[1]
  Cytotoxicity: 91%
[2]
  pIC50: 4.52
[3]
  RV: 2%

## O=C(O)c1ccc2ccc(/C=C/c3ccc4c(c3)OCO4)nc2c1O
[1]
  Cytotoxicity: 40%
[2]
  pIC50: 5.00
[3]
  RV: 4%

## O=C(O)c1ccc2ccc(/C=C/c3ccc(O)cc3)nc2c1O
[1]
  Cytotoxicity: 50%
[2]
  pIC50: 4.02
[3]
  RV: 26%

## O=C(O)c1cccc2nc(/C=C/c3ccc(O)c(O)c3)ccc12
[1]
  Cytotoxicity: 0%
[2]
  pIC50: 4.30
[3]
  RV: 5%

## O=C(O)c1ccc2ccc(/C=C/c3ccc(CO)cc3)nc2c1O
[1]
  Cytotoxicity: 17%
[2]
  pIC50: 3.96
[3]
  RV: 55%

## Nc1ccc(/C=C/c2ccc3ccc(C(=O)O)c(O)c3n2)cc1
[1]
  Cytotoxicity: 40%
[2]
  pIC50: 4.30
[3]
  RV: 8%

## O=C(O)c1ccc2nc(/C=C/c3ccc(O)c(O)c3)ccc2c1
[1]
  Cytotoxicity: 0%
[2]
  pIC50: 4.70
[3]
  RV: 4%

## COc1cc(/C=C/c2ccc3ccc(C(=O)O)cc3n2)ccc1O
[1]
  Cytotoxicity: 30%
[2]
  pIC50: 4.70
[3]
  RV: 17%

## O=C(O)c1ccc2ccc(/C=C/c3ccccc3)nc2c1O
[1]
  Cytotoxicity: 100%
[3]
  RV: 0%

## O=C(O)c1ccc2ccc(/C=C/c3cc(O)c(O)c(O)c3)nc2c1O
[1]
  Cytotoxicity: 90%
[3]
  RV: 0%

## O=C(O)c1cc(/C=C/c2ccc3ccc(C(=O)O)c(O)c3n2)ccc1O
[1]
  Cytotoxicity: 0%
[2]
  pIC50: 4.10
[3]
  RV: 24%

## Oc1ccc(/C=C/c2ccc3cccc(O)c3n2)cc1O
[1]
  Cytotoxicity: 78%
[3]
  RV: 1%

## O=C(O)c1ccc2ccc(/C=C/c3cc(O)cc(/C=C/c4ccc5ccc(C(=O)O)c(O)c5n4)c3)nc2c1O
[1]
  Cytotoxicity: 0%
[4]
  NR: Not reached
[3]
  RV: 100%

## O=C(O)c1ccc2ccc(/C=C/c3cccnc3)nc2c1O
[1]
  Cytotoxicity: 74%
[4]
  NR: Not reached
[3]
  RV: 74%

## O=C(O)c1ccc2ccc(/C=C/c3cc(O)cc(O)c3)nc2c1O
[1]
  Cytotoxicity: 17%
[4]
  NR: Not reached
[3]
  RV: 55%

## COc1cc(/C=C/c2ccc3ccc(C(=O)O)c(O)c3n2)cc(OC)c1O
[1]
  Cytotoxicity: 17%
[2]
  pIC50: 5.05
[3]
  RV: 0%

## O=C(O)c1ccc2ccc(/C=C/c3ccc([N+](=O)[O-])cc3)nc2c1O
[1]
  Cytotoxicity: 74%
[3]
  RV: 6%

## O=C(O)c1cc(C(=O)O)c2ccc(/C=C/c3ccc(O)c(O)c3)nc2c1
[1]
  Cytotoxicity: 0%
[2]
  pIC50: 4.82
[3]
  RV: 5%

## O=C(O)c1ccc2ccc(/C=C/c3cc(O)c(O)c(I)c3)nc2c1O
[1]
  Cytotoxicity: 42%
[2]
  pIC50: 5.17
[3]
  RV: 3%

## O=C(O)c1ccc2ccc(/C=C/c3ccsc3)nc2c1O
[1]
  Cytotoxicity: 68%
[3]
  RV: 0%

## COc1cc(/C=C/c2ccc3ccc(C(=O)O)c(O)c3n2)cc(O)c1O
[1]
  Cytotoxicity: 14%
[2]
  pIC50: 4.92
[3]
  RV: 6%

## O=C(O)c1ccc2ccc(/C=C/c3ccc(O)c(O)c3)nc2c1O
[1]
  Cytotoxicity: 70%
[2]
  pIC50: 5.89
[3]
  RV: 0%

## O=C(O)c1ccc2ccc(/C=C/c3ccc(O)cc3O)nc2c1O
[1]
  Cytotoxicity: 26%
[2]
  pIC50: 4.10
[3]
  RV: 42%

## CC(=O)Nc1ccc(/C=C/c2ccc3ccc(C(=O)O)c(O)c3n2)cc1
[1]
  Cytotoxicity: 88%
[3]
  RV: 0%

## O=C(O)c1ccc2ccc(/C=C/c3cc(Br)c(O)c(Br)c3)nc2c1O
[1]
  Cytotoxicity: 8%
[2]
  pIC50: 4.52
[3]
  RV: 13%

## O=C(O)c1ccc2ccc(/C=C/c3ccco3)nc2c1O
[1]
  Cytotoxicity: 0%
[4]
  NR: Not reached
[3]
  RV: 70%

## O=C(O)c1cccc2ccc(/C=C/c3ccc(O)c(O)c3)nc12
[1]
  Cytotoxicity: 0%
[2]
  pIC50: 4.92
[3]
  RV: 0%
